Here are results for three compounds from PubChem BioAssay AID588455 (Southern Research Specialized Biocontainment Screening …, 2011).

The assay concerns HEp-2 RSV Long CPE inhibition, luminescence viability. In words: RSV cytopathic effect inhibition in HEp-2 cells, dose response, cell-based, synthesized compounds, set 13 (AID 588455). A digest of the protocol: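 Detection: luminescence-based measurement of viral cytopathic effect. Material: HEp-2 human cells infected with RSV strain Long. Schedule: 6 days of virus and compound exposure at 37 °C. Read-out basis: % CPE inhibition and IC50 (4-parameter fit, 0–100 fixed). Reagent: RSV strain Long virus at MOI 0.45.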
Background: Damage to the host cells serves as the signal in cytopathic effect assays.

With `COCCCNC(=O)c1ccc(Cn2c(=O)c3ccccc3n(Cc3ccc(Cl)cc3)c2=O)cc1`, the IC50 was 970 nM.

In the case of `COCCCNC(=O)c1ccc(Cn2c(=O)c3ccccc3n(Cc3ccc(Br)cc3)c2=O)cc1`, the IC50 was 480 nM.

Regarding `COCCCNC(=O)c1ccc(Cn2c(=O)c3ccccc3n(Cc3ccc([N+](=O)[O-])cc3)c2=O)cc1`, the IC50 is 480 nM.

The term IC50 denotes the midpoint of a concentration-inhibition curve.
